Most compounds without a hit are left out; they make up all but 1.8% or so of the library.
M5 PAM: human M5 muscarinic receptor positive allosteric modulators, primary screen, CHO-K1 cells, Fluo-8 calcium fluorescence. 360,000 compounds, 0.3% hits. CHO-K1 hM5, ACh EC20 PAM; 0% = ACh EC20, 100% = ACh EC100. activation, % at 3 µM. AID 624038, 2012. Muscarinic acetylcholine receptor M5 (Homo sapiens), P08912;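 active means activation above the run cutoff, the mean activation of all test compounds plus 3 SD, cut at about 18% in these data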
Target sequence (P08912 whole entry, looked up): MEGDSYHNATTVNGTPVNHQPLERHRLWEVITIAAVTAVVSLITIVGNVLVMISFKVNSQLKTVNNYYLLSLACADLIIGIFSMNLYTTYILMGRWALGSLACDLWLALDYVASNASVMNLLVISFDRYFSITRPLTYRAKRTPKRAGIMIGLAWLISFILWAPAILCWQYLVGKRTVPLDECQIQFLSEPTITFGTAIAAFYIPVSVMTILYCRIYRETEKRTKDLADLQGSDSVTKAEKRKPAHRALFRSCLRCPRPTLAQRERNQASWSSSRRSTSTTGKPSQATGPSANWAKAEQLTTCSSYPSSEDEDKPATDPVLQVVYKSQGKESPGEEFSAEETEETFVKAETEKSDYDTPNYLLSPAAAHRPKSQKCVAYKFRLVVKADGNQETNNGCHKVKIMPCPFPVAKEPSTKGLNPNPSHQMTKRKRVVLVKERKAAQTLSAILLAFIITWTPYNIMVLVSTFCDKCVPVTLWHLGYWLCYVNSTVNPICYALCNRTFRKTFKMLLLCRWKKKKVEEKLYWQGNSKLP
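Replicates: One well per compound, no replicates | System: Human M5 receptor in CHO-K1 cells | Benchmarks: Low control EC20 acetylcholine (0%), high control EC100 acetylcholine (100%) | Probe or stimulus: Acetylcholine, EC20 level | Times: Fluo-8 loading 80 min at 37 °C plus 30 min room temperature | Signal: Intracellular calcium via Fluo-8 fluorescence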
CHRM5 antagonist: human M5 muscarinic receptor antagonists, primary screen, CHO cells, Fluo-8 calcium fluorescence; Muscarinic acetylcholine receptor M5 (Homo sapiens), P08912; CHO-hM5 cells, ACh EC80; inhibition, % at 3 µM; 360,000 compounds, 0.59% hits;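 active means inhibition above a per-plate cutoff, the mean of that plate's test compounds plus 3 SD, cut at about 27% in these data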;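 further: 0% = acetylcholine EC80 with DMSO and 100% = DMSO without agonist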
CHRM5 agonist: human M5 muscarinic receptor agonists, primary screen, CHO-K1 cells, Fluo-8 calcium fluorescence. Muscarinic acetylcholine receptor M5 (Homo sapiens), P08912. CHO-K1 hM5 cells; 0% DMSO wells, 100% maximal acetylcholine response. activation, % at 3 µM. 360,000 compounds, 0.19% hits;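 active means activation above the run's mean over test compounds plus 3 SD, cut at about 23% in these data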;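 further: signal is peak over basal fluorescence ratio across the kinetic read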
CHRM4 PAM: human M4 muscarinic receptor positive allosteric modulators, primary screen, CHO-K1 cells, Fluo-8 calcium fluorescence; Muscarinic acetylcholine receptor M4 (Homo sapiens), P08173; CHO-K1 hM4/Gqi5, ACh EC20; 0% = ACh EC20, 100% = maximal ACh; activation, % at 3 µM; 360,000 compounds, 0.4% hits;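 active means activation above its plate's cutoff, the mean activation of sample wells plus 3 SD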
M4 antag: human M4 muscarinic receptor antagonists, primary screen, CHO cells, Fluo-8 calcium fluorescence | inhibition, % at 3 µM | 360,000 compounds, 0.73% hits | CHO-hM4 cells, ACh EC80 | Muscarinic acetylcholine receptor M4 (Homo sapiens), P08173;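 active means inhibition above its plate's cutoff, the mean inhibition of sample wells plus 3 SD, cut at about 27% in these data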;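 further: 0% = acetylcholine EC80 with DMSO and 100% = DMSO without agonist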
CHRM4 agonist: human M4 muscarinic receptor agonists, primary screen, CHO-K1 cells, Fluo-8 calcium fluorescence; Muscarinic acetylcholine receptor M4 (Homo sapiens), P08173; CHO-K1 hM4/Gqi5; vehicle 0%, full acetylcholine response 100%; activation, % at 3 µM; 360,000 compounds, 0.14% hits; AID 624127, 2012;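 active means activation above the run mean over all test wells plus 3 SD, cut at about 32% in these data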;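 further: peak over basal fluorescence ratio per well then scaled between controls; 0% = DMSO wells and 100% = acetylcholine at EC100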
An asterisk follows results filed as active.

`Cn1nc(C#N)c(=O)[nH]c1=O` gave M5 PAM 63.1*, CHRM5 antagonist -157.1, CHRM5 agonist 23.9*, CHRM4 PAM -1.0, M4 antag 1.7 and CHRM4 agonist 0.4.
For O=C(Nc1cccc(C(F)(F)F)c1)C1Cc2c(-c3ccc(Cl)cc3)ccnc2O1 (stereo not drawn) the results were M5 PAM -1.1, CHRM5 antagonist -5.2, CHRM5 agonist 0.7, CHRM4 PAM 16.7*, M4 antag -36.6 and CHRM4 agonist 1.4.
Screening COc1cc(/C=C2\CC/C(=C\c3ccc(OCCO)c(OC)c3)C2=O)ccc1OCCO returned M5 PAM -17.1, CHRM5 antagonist 26.1, CHRM5 agonist 54.8*, CHRM4 PAM -10.1, M4 antag 5.7 and CHRM4 agonist 10.1.
Screening C=CCC[C@H](CCCCC)OC(=O)/C=C/[C@@H](O)[C@H](O)C[C@@H](O)CC=C returned M5 PAM -5.8, CHRM5 antagonist 3.9, CHRM5 agonist -1.0, CHRM4 PAM -4.2, M4 antag 7.0 and CHRM4 agonist -0.7.
`O=C(NNC(=O)c1cccs1)c1ccco1` gave M5 PAM 21.5*, CHRM5 antagonist 7.2, CHRM5 agonist 2.0, CHRM4 PAM 6.8, M4 antag 1.7 and CHRM4 agonist 0.7.
COc1ccc(OC)c(-c2csc(NC(=O)Cc3ccccc3OC)n2)c1 was read as M5 PAM 1.5, CHRM5 antagonist 3.1, CHRM5 agonist -5.6, CHRM4 PAM -4.9, M4 antag -20.5 and CHRM4 agonist 3.7.
c1cc2c(cc1C1=NNC(=NC3CC3)SC1)OCCO2 was read as M5 PAM -30.3, CHRM5 antagonist 99.7*, CHRM5 agonist -15.4, CHRM4 PAM 1.9, M4 antag -8.1 and CHRM4 agonist 0.9.
Screening C/C(=N\NC(=S)NC(C)C)c1ccc(Cl)s1 returned M5 PAM -17.5, CHRM5 antagonist 7.8, CHRM5 agonist -5.9, CHRM4 PAM -34.2, M4 antag 27.3* and CHRM4 agonist -2.3.
COc1ccc(NC(=S)NC(NC(=O)c2ccc(Cl)cc2Cl)C(Cl)(Cl)Cl)c([N+](=O)[O-])c1 (stereo not drawn) was read as M5 PAM -21.3, CHRM5 antagonist 27.7*, CHRM5 agonist 6.2, CHRM4 PAM -1.1, M4 antag -3.2 and CHRM4 agonist 10.6.
Screening N#Cc1cccnc1N1CCN(C(c2ccnc3ccccc23)c2nnnn2-c2ccc3c(c2)OCCO3)CC1 (stereo not drawn) returned M5 PAM -9.8, CHRM5 antagonist 6.6, CHRM5 agonist -1.9, CHRM4 PAM -3.9, M4 antag 6.1 and CHRM4 agonist 1.2.
`CCCCN1C(N)=NC[C@@H]1Cc1ccc(O)cc1` gave M5 PAM -5.3, CHRM5 antagonist 9.3, CHRM5 agonist -3.0, CHRM4 PAM 5.3, M4 antag 9.7 and CHRM4 agonist -0.2.
For CC(=O)Nc1cccc2ccc(O)cc12 the results were M5 PAM 2.6, CHRM5 antagonist 5.2, CHRM5 agonist -1.9, CHRM4 PAM 15.5*, M4 antag -11.5 and CHRM4 agonist 0.3.
`COc1ccc(C(CNS(=O)(=O)c2cccc(F)c2)N2CCCC2)cc1` (stereo not drawn) gave M5 PAM 7.0, CHRM5 antagonist 8.1, CHRM5 agonist -5.1, CHRM4 PAM -0.5, M4 antag -6.8 and CHRM4 agonist -1.4.
`N#Cc1nc(-c2cccs2)oc1N1CCN(Cc2ccccc2)CC1` gave M5 PAM -3.5, CHRM5 antagonist -5.7, CHRM5 agonist -1.7, CHRM4 PAM 2.9, M4 antag 84.6* and CHRM4 agonist 8.5.
`O=C(c1cc(COc2cccc3cccnc23)on1)N1CCC[C@H]1CO` gave M5 PAM -2.2, CHRM5 antagonist 13.7, CHRM5 agonist 1.5, CHRM4 PAM -2.1, M4 antag 6.2 and CHRM4 agonist 1.5.
Screening CCN(CC)C1=NC=CC(c2ccccc2)=CC1C (stereo not drawn) returned M5 PAM -12.3, CHRM5 antagonist 8.2, CHRM5 agonist -7.3, CHRM4 PAM -32.4, M4 antag 39.1* and CHRM4 agonist 1.7.
Cc1cccc(NC(=O)N2CCC(NC(=O)C3CCCCC3)CC2)c1 was read as M5 PAM -1.9, CHRM5 antagonist 6.1, CHRM5 agonist -3.3, CHRM4 PAM -1.4, M4 antag -4.2 and CHRM4 agonist 2.4.
For Cc1ccc(-c2csc(NC(=O)c3ccco3)n2)cc1C the results were M5 PAM 5.8, CHRM5 antagonist 8.2, CHRM5 agonist 25.8*, CHRM4 PAM 1.3, M4 antag 5.5 and CHRM4 agonist 1.3.
`Fc1ccc2[nH]c3c(NCc4ccccc4)ncnc3c2c1` gave M5 PAM -16.1, CHRM5 antagonist 36.6*, CHRM5 agonist 9.7, CHRM4 PAM -10.3, M4 antag 8.8 and CHRM4 agonist 23.3.
`Cc1ccc(N(C(=O)CNC(=O)c2ccco2)C(C(=O)NCC2CCCO2)c2ccccc2)c(C)c1` (stereo not drawn) gave M5 PAM -13.4, CHRM5 antagonist 25.6, CHRM5 agonist 1.0, CHRM4 PAM -5.2, M4 antag -16.6 and CHRM4 agonist 16.2.
`CC(c1nc2ccccc2[nH]1)n1c(=O)c(-c2cccnc2)nc2ccccc21` (stereo not drawn) gave M5 PAM 18.4*, CHRM5 antagonist -17.6, CHRM5 agonist 2.8, CHRM4 PAM 4.7, M4 antag -15.0 and CHRM4 agonist -2.1.
For OCCCNc1ncnc2c1[nH]c1ccccc12 the results were M5 PAM -0.4, CHRM5 antagonist 9.4, CHRM5 agonist -0.8, CHRM4 PAM -1.7, M4 antag 0.1 and CHRM4 agonist 0.4.
CNS(=O)(=O)c1cc(NC(=O)CCNC(=O)c2ccco2)ccc1C was read as M5 PAM 0.9, CHRM5 antagonist 27.5*, CHRM5 agonist -2.5, CHRM4 PAM 4.1, M4 antag -3.3 and CHRM4 agonist 0.0.
`O=C1C(Cl)=C(Nc2ccc(O)cc2)C(=O)c2ccccc21` gave M5 PAM -25.8, CHRM5 antagonist 41.1*, CHRM5 agonist -18.7, CHRM4 PAM -23.7, M4 antag 63.6* and CHRM4 agonist -2.1.

Screens: PubChem BioAssay, The Scripps Research Institute Molecular Screening Center
